Bioassay records from PubChem BioAssay.
Statin myotox sup: suppressors of statin myotoxicity in C2C12 myotubes, primary screen, cell-based, single point, plate reader; rescue of ATP level, % at 7.49 µM; C2C12 myotubes + simvastatin, ATP luminescence, 48 h; scaled: DMSO 0, geranylgeraniol control 100; 330,000 compounds, 0.78% hits;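 active = mean ATP rescue above about 67%, or every replicate alone reaching that limit, limit read from the data, passing the limit was not always enough; inconclusive = no clear call, values can overlap the other calls; inactive = mean under the limit and some replicate under it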;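 also: myotubes were challenged with 10 µM simvastatin during compound exposure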
E-selectin induc: E-selectin induction in HUVECs, primary screen, imaging, HUVEC, immunofluorescence imaging, single point; P16581; activation, % at 7.58 µM; AID 686992, 2013; 260,000 compounds, 0.37% hits; normalized: neutral wells 0, TNF-alpha wells 100;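 active = mean E-selectin-positive cell signal at least 10% of the positive control, reached in at least 60% of replicates, without over 20% cell loss; inconclusive = no rule given, readout overlaps actives, possibly toxicity-flagged; inactive = the rest, including those meeting only one limit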
Target sequence (P16581 whole entry, looked up): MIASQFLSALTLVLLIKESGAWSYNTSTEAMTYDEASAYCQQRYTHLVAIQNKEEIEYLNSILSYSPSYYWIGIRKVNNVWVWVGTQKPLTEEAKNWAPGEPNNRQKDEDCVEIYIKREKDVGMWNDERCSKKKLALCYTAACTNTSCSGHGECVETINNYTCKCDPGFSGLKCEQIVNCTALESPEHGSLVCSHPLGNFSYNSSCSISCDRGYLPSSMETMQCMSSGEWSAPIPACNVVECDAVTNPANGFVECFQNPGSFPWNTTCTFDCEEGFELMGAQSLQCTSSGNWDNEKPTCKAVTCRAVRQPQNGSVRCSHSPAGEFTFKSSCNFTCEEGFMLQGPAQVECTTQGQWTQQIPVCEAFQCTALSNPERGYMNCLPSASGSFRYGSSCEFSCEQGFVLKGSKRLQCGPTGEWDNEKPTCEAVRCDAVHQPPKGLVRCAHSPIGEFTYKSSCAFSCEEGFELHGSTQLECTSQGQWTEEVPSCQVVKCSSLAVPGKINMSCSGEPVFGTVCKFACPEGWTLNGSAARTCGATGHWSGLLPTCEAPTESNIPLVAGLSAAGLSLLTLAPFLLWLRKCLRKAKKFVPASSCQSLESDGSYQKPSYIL
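Material: HUVEC primary endothelial cells; Amount: 3,000 cells per well; Dosing: single concentration; Medium: EGM-2 growth medium on 0.1% gelatin-coated wells; Read-out basis: percent E-selectin-positive cells; Signal: immunofluorescence imaging; Control set: TNF-alpha, DMSO.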
DENV2 CPE: inhibitors of DENV2 cytopathic effect, primary screen, cell-based, plate reader, single concentration; 350,000 compounds, 1.7% hits; CPE inhibition, % at 9.99 µM; AID 651640, 2012; DENV2-infected cells, cytopathic effect rescue; in the data active = CPE inhibition above about 20%, passing the limit was not always enough; inconclusive = no clear call, values can overlap the other calls; tested in BHK-21 cells
A number is an active result; . = inactive; ? = inconclusive; / = no result given. In the library only some 2.2% were active in any assay of this set; here they are far more common.

SMILES	Statin myotox sup	E-selectin induc	DENV2 CPE
C[C@H]1CN([C@@H](C)CO)C(=O)c2c(c3ccccc3n2C)-c2ccccc2CO[C@H]1CN(C)C(=O)Nc1ccc(-c2ccccc2)cc1	/	.	.
COc1ccc(Nc2cc(C)c3cc([N+](=O)[O-])ccc3n2)cc1	.	.	28
C/C=C/c1ccc([C@@H]2[C@H](CO)N(C(=O)C3CC3)[C@H]2CN(CC)C(C)=O)cc1	.	.	.
Cc1cccc(C)c1-n1nnnc1C1(C)CCC(=O)N1Cc1cccnc1 (configuration not stated)	/	.	38
CCCCNc1c(-c2ccc(-c3cccc(Cl)c3)cc2)nc2ccc(Cl)cn12	.	.	59
Cc1noc(C)c1S(=O)(=O)N(C)C[C@@H]1OCCCC[C@@H](C)Oc2ccc(NC(=O)Nc3ccc(F)cc3)cc2C(=O)N([C@@H](C)CO)C[C@@H]1C	/	.	46
Cc1cccc(S(=O)(=O)N(C)C[C@@H]2OCc3ccccc3-c3c(n(C)c4ccccc34)C(=O)N([C@@H](C)CO)C[C@@H]2C)c1	.	.	.
CCCC(=O)N1CC2(CN[C@@H](CO)c3c2c2ccc(OC)cc2n3C)C1	/	.	?
CC(C)COC(=O)N(C)C[C@@H]1OCc2ccccc2-c2ccccc2C(=O)N([C@H](C)CO)C[C@@H]1C	.	.	.
C[C@@H]1CN([C@H](C)CO)C(=O)Cc2cc(NS(=O)(=O)c3ccc(Cl)cc3)ccc2O[C@@H]1CN(C)Cc1ccc(C(F)(F)F)cc1	?	.	.
Cc1noc(C)c1NC(=O)N[C@@H]1C=C[C@H](CC(=O)NCCCN(C)C)O[C@H]1CO	.	.	.
O=C(Cc1ccc(S(=O)(=O)N2CCOCC2)s1)Nc1ccccc1Br	.	/	.
C[C@@H]1CN([C@@H](C)CO)C(=O)c2cccc(NC(=O)C3CC3)c2O[C@H]1CN(C)CC1CC1	.	.	.
C[C@H](CO)N1C[C@H](C)[C@H](CN(C)C(=O)Nc2cccc3ccccc23)Oc2ncc(C#Cc3cccc(F)c3)cc2C1=O	.	.	.
CCc1c(C)nc2cc(-c3cc(OC)cc(OC)c3)nn2c1N1CCCC1	.	/	.
COc1ccc(NC(=O)COc2cccc3c2CCNC3=O)cc1	/	.	.
Cc1cc(OCc2cc(C(=O)N(C)C(C)c3ccccn3)no2)cc(C)c1Cl (configuration not stated)	.	/	31
O=C1C2(CCCC13COC(c1ccc(O)cc1)OC3)COC(c1ccc(O)cc1)OC2 (configuration not stated)	/	/	28
O=C(Nc1ccccc1F)N1CCCCN2[C@H](CO)[C@H](c3ccc(C#Cc4ccccc4)cc3)[C@@H]2C1	/	.	.
CNC(=O)c1[nH]cnc1C(=O)Nc1ccc(Cl)cc1	.	.	41
O=C(NCCc1ccccc1)[C@@H]1[C@@H](CO)[C@@H]2Cn3c(cccc3=O)[C@@H]2N1Cc1ccncc1	.	.	.
COc1ccccc1/C=N/NC(=O)c1ccccc1Cl	/	/	.
C[C@@H]1CN([C@H](C)CO)S(=O)(=O)c2ccc(Br)cc2O[C@H]1CN(C)S(=O)(=O)c1ccc(F)cc1	.	.	.
Oc1ccc(-c2csc(Nc3ncccn3)n2)c(O)c1	.	/	.
CCCN(C)C[C@H]1OCCCC[C@@H](C)Oc2ccc(NS(=O)(=O)c3ccc(OC)cc3)cc2C(=O)N([C@H](C)CO)C[C@H]1C	.	.	.
SMILES	Statin myotox sup	E-selectin induc	DENV2 CPE
O=C1COc2ccc(S(=O)(=O)N3CCN(c4cccc(C(F)(F)F)c4)CC3)cc2N1	.	/	.
O=C(CSc1nnc2scc(-c3ccccc3)n12)c1ccc2c(c1)OCCO2	.	.	.
Cc1ccc(S(=O)(=O)Nc2ccc3c(c2)C(=O)N([C@@H](C)CO)C[C@H](C)[C@H](CN(C)CC2CCCCC2)O3)cc1	.	.	.
COc1cccc(/C=C/C(=O)NCCc2ccc3c(c2)OCCO3)c1	.	.	.
COc1ccc(CN(C)C[C@H]2OCCCC[C@@H](C)Oc3ccc(N(C)C)cc3C(=O)N([C@H](C)CO)C[C@H]2C)cc1	.	.	/
CCS(=O)(=O)Nc1ccc2c(c1)C(=O)N(C)C[C@H](OC)[C@H](C)CN[C@H](C)CO2	.	.	21
Cn1c(=O)c2nc(Cl)c(-c3ccccc3)nc2n(C)c1=O	/	/	55
Cc1ccc(N2C(=O)N3[C@H](c4ccc(Br)cc4)[C@@H]4C(=O)N(C(C)(C)C)C(=O)[C@@H]4[C@]3(C)C2=O)cc1	.	/	.
Cc1ccc(S(=O)(=O)Nc2ccc3c(c2)CC(=O)N([C@H](C)CO)C[C@@H](C)[C@@H](CN(C)Cc2ccc(C(F)(F)F)cc2)O3)cc1	67	.	/
CCCNC(=O)[C@H]1[C@H](CO)[C@H]2Cn3c(ccc(C4=CCCC4)c3=O)[C@@H]1N2Cc1ccncc1	.	.	.
CC(C)OC(=O)N(C)C[C@@H]1OCc2ccccc2-c2ccccc2C(=O)N([C@@H](C)CO)C[C@@H]1C	/	.	.
CCCCCn1c(CN2CCN(c3cccc(Cl)c3)CC2)nc2c1c(=O)[nH]c(=O)n2C	.	/	/
CC(=O)N(C)C[C@H]1Oc2ncc(-c3ccccc3C)cc2C(=O)N([C@@H](C)CO)C[C@H]1C	.	.	.
O=C(C[C@@H]1CC[C@@H]2[C@H](COC[C@H](O)CN2C(=O)c2ccccn2)O1)N1CCN(c2ccccc2)CC1	.	.	.
[O-][n+]1onc2c1CCc1nnccc1-2	84.2	/	/
CNC(=O)CSc1nnc(NC(=O)C2CC(=O)N(c3ccccc3OC)C2)s1 (configuration not stated)	.	.	32.9
COC(=O)c1scc(C)c1NC(=O)C1CCCCC1	83.1	/	/
C[C@@H]1CN([C@H](C)CO)C(=O)c2cc(NC(=O)Cc3ccccc3)ccc2O[C@@H]1CN(C)C(=O)NC1CCCCC1	.	.	.
Cc1c(NC(=O)CSc2ccc(Cl)cc2)c(=O)n(-c2ccccc2)n1C	/	/	.
N#C[C@@H]1[C@@H](c2ccc(-c3ccc(F)cc3)cc2)[C@H](CO)N1c1nc(-c2ccccc2)cs1	.	.	60.9
Cc1ccccc1S(=O)(=O)N1CC[C@@H]2[C@H](CO)Nc3ccc(-c4cccc(F)c4)cc3[C@@H]21	.	.	.
Cc1ccc(S(=O)(=O)Nc2ccc3c(c2)C(=O)N([C@@H](C)CO)C[C@H](C)[C@@H](CN(C)S(C)(=O)=O)OCCCC[C@H](C)O3)cc1	/	.	29.3
CC(O)C(=O)N/N=C/c1ccccc1C(=O)O (configuration not stated)	.	375	.
CC=Cc1ccc2n(c1=O)C[C@H]1[C@H](CO)[C@@H](C(=O)NCc3ccccc3)[C@@H]2N1C (mixture of isomers)	.	.	.
COc1cc(/C=N/NC(=O)c2cc(-c3ccco3)nc3ccccc23)cc(OC)c1O	/	.	30.8
O=C(C[C@H]1CC[C@@H]2[C@H](COC[C@@H](O)CN2CC2CCCCC2)O1)NCC1CC1	.	.	.
COc1ccc(-c2csc(C(C)(O)c3ccc(F)c(F)c3)n2)cc1OC (configuration not stated)	.	.	21
C[C@@H]1CN([C@H](C)CO)C(=O)c2cc(NC(=O)Nc3ccc(C(F)(F)F)cc3)ccc2O[C@H]1CN(C)C(=O)NC1CCCCC1	.	.	126
